These results are taken from paper PMC7970580 (ACS Omega, 2021).

Read-outs that look alike come from different tables or passages of the source.

Holding throughout (format): cell-based
Test [1] deals with U937. Nature of the test: MTT antiproliferative assay, leukemia U937 cells. As to conditions: Homo sapiens, U-937, 72 h, read-out: IC50 values, U937. In a few lines: (§1)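 ATCC-sourced cancer cells were seeded in RPMI 1640 at 20 000 cells/mL and left 24 h to adhere. Serial dilutions of test compound ([…], in DMSO) were added, then incubated 72 h. MTT (5 mg/mL in PBS) was added for 4 h. Medium was removed, formazan dissolved in DMSO and read at 570 nm. IC50 came from linear regression of the dose–response curve; three runs, mean ± SD.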
Background: Tetrazolium assays rely on reduction of a dye to a coloured formazan, in cell work by metabolically active cells.

Test [2] relates to SKMEL-28. Nature of the test: MTT antiproliferative assay, melanoma SKMEL-28 cells. To be noted: read-out: IC50 values, SKMEL-28. In short, it runs like this:
as §1

The subject of test [3] is NCIH 460. Nature of the test: MTT antiproliferative assay, large-cell lung NCIH 460 cells. As to conditions: Homo sapiens, NCI-H460, 72 h, read-out: IC50 values, N CIH 460. In a few lines: as §1
In test [4] the test system is RKOP 27. Nature of the test: MTT antiproliferative assay, colon RKOP 27 cells. As to conditions: RKOp27, 72 h, read-out: IC50 values, RKOP 27. In a few lines: as §1
The test system of test [5] is HeLa. Nature of the test: MTT antiproliferative assay, cervical HeLa cells. To be noted: Homo sapiens, 72 h, read-out: IC50 values, HeLa. In a few lines: as §1

Consider `Cc1cc(=O)[nH]n1-c1nc(-c2cccc3ccccc23)cc(-c2ccc(Cl)cc2)c1C#N` [13a, 4-(4-Chlorophenyl)-2-(5-methyl-3-oxo-2,3-dihydro-1H-pyrazol-1-yl)-6-(naphthalen-1-yl)nicotinonitrile], for which the IC50 (in general, the concentration needed to halve the response being measured) in test [1] came out at 1690 ± 89 nM; in test [2] (Homo sapiens, SK-MEL-28, 72 h), 1500 ± 218 nM; in test [3], 765 ± 89 nM; in test [4] it was 879 ± 68 nM; in test [5], 1270 ± 103 nM.
As for `N#Cc1c(-c2ccc(Cl)cc2)cc(-c2cccc3ccccc23)nc1NCCN` [10a, 2-((2-Aminoethyl)amino)-4-(4-chlorophenyl)-6-(naphthalen-1-yl)nicotinonitrile], the half-maximal inhibitory concentration (IC50) in test [1] was 1810 ± 369 nM; in test [2] (Homo sapiens, SK-MEL-28, 72 h), 1790 ± 236 nM; in test [3] it was 896 ± 78 nM; in test [4] it was 596 ± 59 nM; in test [5], 1160 ± 206 nM.
Taken in the same sequence, the figures for `CCCCCCCCN(c1nc(-c2cccc3ccccc23)cc(-c2ccc(Cl)cc2)c1C#N)c1nc(-c2cccc3ccccc23)cc(-c2ccc(Cl)cc2)c1C#N` [8a, 2,2′-(Octylazanediyl)bis(4-(4-chlorophenyl)-6-(naphthalen-1-yl)nicotinonitrile)] were 544 ± 74 nM, 774 ± 21 nM, 48 ± 7.4 nM, 40 ± 2.1 nM and 229 ± 74 nM.
Consider `N#Cc1c(-c2cccs2)cc(-c2cccc3ccccc23)nc1NNC(=O)Cc1ccccc1` [14b, N′-(3-Cyano-6-(naphthalen-1-yl)-4-(thiophen-2-yl)pyridin-2-yl)-2-phenylacetohydrazide], for which the half-inhibitory concentration (IC50) in test [1] amounted to 976 ± 125 nM; in test [2] (Homo sapiens, SK-MEL-28, 72 h) it was 1360 ± 98 nM; in test [3], 789 ± 69 nM; in test [4], 869 ± 87 nM; in test [5], 1390 ± 110 nM.
For `N#Cc1c(-c2ccc(Cl)cc2)cc(-c2cccc3ccccc23)nc1Cl` [6a, 2-Chloro-4-(4-chlorophenyl)-6-(naphthalen-1-yl)nicotinonitrile], the half-maximal inhibitory concentration (IC50) in test [1] was 1340 ± 174 nM; in test [2] (Homo sapiens, SK-MEL-28, 72 h), 1850 ± 321 nM; in test [3], 689 ± 98 nM; in test [4] it was 512 ± 32 nM; in test [5] it was 896 ± 115 nM.
Turning to aldelseukin [reference compound], the IC50 in test [2] (MTT, 72 h, mean ± SD, three runs) was determined as 3450 ± 64 nM.
For the compound `CCCCCOC(=O)Nc1nc(=O)n([C@@H]2O[C@H](C)[C@@H](O)[C@H]2O)cc1F` [capecitabine, reference compound], the IC50 in test [4] came out at 4330 ± 64 nM.
For `Nc1ccn([C@@H]2O[C@H](CO)[C@@H](O)C2(F)F)c(=O)n1` [gemcitabine, reference compound], the concentration for half-maximal inhibition (IC50) in test [3] was determined as 2130 ± 50 nM.
With `N#Cc1c(-c2cccs2)cc(-c2cccc3ccccc23)[nH]c1=S` [7b, 6-(Naphthalen-1-yl)-4-(thiophen-2-yl)-2-thioxo-1,2-dihydropyridine-3-carbonitrile], the IC50 in test [1] worked out at 1570 ± 321 nM; in test [2] (Homo sapiens, SK-MEL-28, 72 h), 1130 ± 137 nM; in test [3] it was 638 ± 138 nM; in test [4], 697 ± 72 nM; in test [5] it was 1370 ± 213 nM.
Consider `Cc1nnc2c(C#N)c(-c3cccs3)cc(-c3cccc4ccccc34)n12` [12b, 3-Methyl-5-(naphthalen-1-yl)-7-(thiophen-2-yl)-[1,2,4]triazolo[4,3-a]pyridine-8-carbonitrile], for which the half-maximal inhibitory concentration (IC50) in test [1] is 1470 ± 151 nM; in test [2] (Homo sapiens, SK-MEL-28, 72 h), 1370 ± 389 nM; in test [3], 648 ± 76 nM; in test [4], 869 ± 87 nM; in test [5], 1440 ± 108 nM.
For the compound `N#Cc1c(-c2ccc(Cl)cc2)cc(-c2cccc3ccccc23)[nH]c1=O` [4a, 4-(4-Chlorophenyl)-6-(naphthalen-1-yl)-2-oxo-1,2-dihydropyridine-3-carbonitrile], the IC50 came out at 766 ± 19 nM in test [1]; 590 ± 15 nM in test [2] (Homo sapiens, SK-MEL-28, 72 h); 66 ± 9 nM in test [3]; 30 ± 1.5 nM in test [4]; 250 ± 19 nM in test [5].
Regarding `N#Cc1c(-c2cccs2)cc(-c2cccc3ccccc23)nc1NN` [11b, 2-Hydrazinyl-6-(naphthalen-1-yl)-4-(thiophen-2-yl)nicotinonitrile], the half-inhibitory concentration (IC50) in test [1] amounted to 1590 ± 215 nM; in test [2] (Homo sapiens, SK-MEL-28, 72 h), 1300 ± 106 nM; in test [3], 478 ± 96 nM; in test [4], 846 ± 96 nM; in test [5] it was 1260 ± 227 nM.
`CCCCCCCCN(c1nc(-c2cccc3ccccc23)cc(-c2cccs2)c1C#N)c1nc(-c2cccc3ccccc23)cc(-c2cccs2)c1C#N` [8b, 2,2′-(Octylazanediyl)bis(6-(naphthalen-1-yl)-4-(thiophen-2-yl)nicotinonitrile)]: the IC50 is 1370 ± 284 nM in test [1]; 1260 ± 168 nM in test [2] (Homo sapiens, SK-MEL-28, 72 h); 468 ± 69 nM in test [3]; 486 ± 49 nM in test [4]; 1040 ± 326 nM in test [5].
In the case of `N#Cc1c(-c2ccc(Cl)cc2)cc(-c2cccc3ccccc23)[nH]c1=S` [7a, 4-(4-Chlorophenyl)-6-(naphthalen-1-yl)-2-thioxo-1,2-dihydropyridine-3-carbonitrile], the half-maximal inhibitory concentration (IC50) is 1630 ± 298 nM in test [1]; 1240 ± 196 nM in test [2] (Homo sapiens, SK-MEL-28, 72 h); 764 ± 102 nM in test [3]; 596 ± 96 nM in test [4]; 1020 ± 136 nM in test [5].
Consider `COc1cccc2c1C(=O)c1c(O)c3c(c(O)c1C2=O)C[C@@](O)(C(=O)CO)C[C@@H]3O[C@H]1C[C@H](N)[C@H](O)[C@H](C)O1` [doxorubicin, reference compound], for which, in test [1], the IC50 is 4450 ± 50 nM.
`Cc1nnc2c(C#N)c(-c3ccc(Cl)cc3)cc(-c3cccc4ccccc34)n12` [12a, 7-(4-Chlorophenyl)-3-methyl-5-(naphthalen-1-yl)-[1,2,4]triazolo[4,3-a]pyridine-8-carbonitrile]: the half-maximal inhibitory concentration (IC50) in test [1] amounted to 581 ± 51 nM; in test [2] (Homo sapiens, SK-MEL-28, 72 h), 510 ± 41 nM; in test [3], 33 ± 5.1 nM; in test [4], 48 ± 4.1 nM; in test [5] it was 185 ± 51 nM.
Regarding `N#Cc1c(-c2cccs2)cc(-c2cccc3ccccc23)nc1NCCN` [10b, 2-((2-Aminoethyl)amino)-6-(naphthalen-1-yl)-4-(thiophen-2-yl)nicotinonitrile], the IC50 in test [1] was determined as 642 ± 69 nM; in test [2] (Homo sapiens, SK-MEL-28, 72 h) it was 669 ± 26 nM; in test [3] it was 46 ± 6.9 nM; in test [4], 46 ± 2.6 nM; in test [5] it was 211 ± 69 nM.
Regarding `N#Cc1c(-c2ccc(Cl)cc2)cc(-c2cccc3ccccc23)n(C(=S)Nc2ccccc2)c1=O` [5a, 4-(4-Chlorophenyl)-3-cyano-6-(naphthalen-1-yl)-2-oxo-N-phenylpyridine-1(2H)-carbothioamide], the IC50 in test [1] is 1530 ± 255 nM; in test [2] (Homo sapiens, SK-MEL-28, 72 h) it was 1160 ± 318 nM; in test [3] it was 518 ± 56.6 nM; in test [4], 635 ± 45.8 nM; in test [5], 973 ± 185 nM.
Taken in the same sequence, the figures for `N#Cc1c(-c2cccs2)cc(-c2cccc3ccccc23)nc1Cl` [6b, 2-Chloro-6-(naphthalen-1-yl)-4-(thiophen-2-yl)nicotinonitrile] were 2550 ± 374 nM, 1370 ± 215 nM, 728 ± 88 nM, 695 ± 56 nM and 795 ± 96 nM.
For the compound `N#Cc1c(-c2ccc(Cl)cc2)cc(-c2cccc3ccccc23)nc1NN` [11a, 4-(4-Chlorophenyl)-2-hydrazinyl-6-(naphthalen-1-yl)nicotinonitrile], the half-inhibitory concentration (IC50) is 458 ± 72 nM in test [1]; 572 ± 36 nM in test [2] (Homo sapiens, SK-MEL-28, 72 h); 44 ± 7.2 nM in test [3]; 55 ± 3.6 nM in test [4]; 255 ± 72 nM in test [5].
Taken in the same sequence, the figures for `N#Cc1c(-c2cccs2)cc(-c2cccc3ccccc23)n(C(=S)Nc2ccccc2)c1=O` [5b, 3-Cyano-6-(naphthalen-1-yl)-2-oxo-N-phenyl-4-(thiophen-2-yl)pyridine-1(2H)-carbothioamide] were 980 ± 55 nM, 755 ± 18 nM, 32 ± 5.5 nM, 56 ± 3.2 nM and 277 ± 55 nM.
Consider `N#Cc1c(-c2cccs2)cc(-c2cccc3ccccc23)[nH]c1=O` [4b, 6-(Naphthalen-1-yl)-2-oxo-4-(thiophen-2-yl)-1,2-dihydropyridine-3-carbonitrile], for which the IC50 in test [1] was found to be 836 ± 69 nM; in test [2] (Homo sapiens, SK-MEL-28, 72 h) it was 669 ± 9.8 nM; in test [3] it was 58 ± 6.9 nM; in test [4], 39 ± 9.8 nM; in test [5] it was 246 ± 69 nM.
Turning to `Cc1cc(=O)[nH]n1-c1nc(-c2cccc3ccccc23)cc(-c2cccs2)c1C#N` [13b, 2-(5-Methyl-3-oxo-2,3-dihydro-1H-pyrazol-1-yl)-6-(naphthalen-1-yl)-4-(thiophen-2-yl)nicotinonitrile], the IC50 in test [1] was determined as 1760 ± 68 nM; in test [2] (Homo sapiens, SK-MEL-28, 72 h) it was 1360 ± 182 nM; in test [3] it was 869 ± 76 nM; in test [4] it was 698 ± 79 nM; in test [5] it was 1360 ± 139 nM.
